≈ marks a conversion by molar mass, not a printed value.
How the values were obtained:
[1] = test system: Streptococcus pneumoniae; assay: Antibacterial activity against penicillin-susceptible Streptococcus pneumoniae OC 8865 by CLSI method; type: functional
[2] = Inhibition of bocillin FL binding to penicillin-susceptible Streptococcus pneumoniae OC 8865 penicillin-binding protein 3
In short: (§1)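 Whole S. pneumoniae cells were used rather than isolated membranes. Cells were competed with drug and then labeled with Bocillin FL, and PBP bands were visualized by fluorescence imaging. IC50 is the drug concentration that inhibits Bocillin FL binding to each PBP by 50% relative to a no-drug control.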

[3] = Inhibition of bocillin FL binding to penicillin-resistant Streptococcus pneumoniae OC 8819 penicillin-binding protein 3; in short: as §1
[4] = Inhibition of bocillin FL binding to penicillin-resistant Streptococcus pneumoniae OC 8819 penicillin-binding protein 1b; in short: as §1
[5] = biological target: T1, Penicillin-binding protein 3 (Staphylococcus aureus, UniProt Q5D1F0); assay: Inhibition of bocillin FL binding to methicillin-susceptible Staphylococcus aureus ATCC 29213 penicillin-binding protein 3
T1 sequence (Q5D1F0 whole entry): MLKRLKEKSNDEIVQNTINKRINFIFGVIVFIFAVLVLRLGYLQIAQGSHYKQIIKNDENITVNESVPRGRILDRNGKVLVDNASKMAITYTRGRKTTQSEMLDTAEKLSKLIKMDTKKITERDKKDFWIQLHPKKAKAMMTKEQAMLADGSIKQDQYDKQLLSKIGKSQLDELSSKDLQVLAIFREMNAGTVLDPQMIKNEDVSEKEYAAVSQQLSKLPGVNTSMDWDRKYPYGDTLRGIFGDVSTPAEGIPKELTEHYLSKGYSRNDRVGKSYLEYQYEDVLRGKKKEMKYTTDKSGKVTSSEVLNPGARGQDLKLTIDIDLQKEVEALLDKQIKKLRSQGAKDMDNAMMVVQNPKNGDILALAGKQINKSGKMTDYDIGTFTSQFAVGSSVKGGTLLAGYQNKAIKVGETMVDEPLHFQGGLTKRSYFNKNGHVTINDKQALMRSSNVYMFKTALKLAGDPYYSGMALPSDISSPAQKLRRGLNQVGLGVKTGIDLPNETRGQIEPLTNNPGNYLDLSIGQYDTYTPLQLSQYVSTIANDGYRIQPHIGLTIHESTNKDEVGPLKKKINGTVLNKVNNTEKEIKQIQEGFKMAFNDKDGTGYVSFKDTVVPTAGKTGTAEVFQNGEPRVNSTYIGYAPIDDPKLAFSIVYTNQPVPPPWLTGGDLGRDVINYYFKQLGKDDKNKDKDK
In short: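 Isolated S. aureus ATCC 29213 PBPs exposed to drug over 0.001 μg/ml to 50 μg/ml, followed by Bocillin FL labeling and fluorescence imaging. IC50 is 50% inhibition of Bocillin FL binding relative to no-drug control.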

[6] = Inhibition of bocillin FL binding to penicillin-susceptible Streptococcus pneumoniae OC 8865 penicillin-binding protein 2b
In short: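 S. pneumoniae OC 8865 PBPs assayed in whole cells; drug competition followed by Bocillin FL labeling and imaging of labeled PBPs. IC50 is 50% inhibition of Bocillin FL binding compared with a no-drug control.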

[7] = Inhibition of bocillin FL binding to Pseudomonas aeruginosa PAO1 penicillin-binding protein 4
In short: (§2)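 P. aeruginosa PAO1 PBPs were isolated and competed with 10 drug concentrations from 0.06 μg/ml to 32 μg/ml before Bocillin FL labeling. Bands were detected by fluorescence imaging. IC50 was taken as 50% inhibition of Bocillin FL binding versus the no-drug sample.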

[8] = biological target: Penicillin-binding protein 3 (Pseudomonas aeruginosa, UniProt Q51504); assay: Inhibition of bocillin FL binding to Pseudomonas aeruginosa PAO1 penicillin-binding protein 3
In short: (§3)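 Isolated P. aeruginosa PAO1 PBPs; drug added at 10 concentrations, 0.06 μg/ml to 32 μg/ml, before Bocillin FL labeling. Labeled PBPs imaged. IC50 is the drug level cutting Bocillin FL binding by 50% versus a no-drug sample.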

[9] = biological target: T2, Penicillin-binding protein 1B (Pseudomonas aeruginosa, UniProt Q9X6W0); assay: Inhibition of bocillin FL binding to Pseudomonas aeruginosa PAO1 penicillin-binding protein 1b; in short: as §3
T2 sequence (Q9X6W0 whole entry): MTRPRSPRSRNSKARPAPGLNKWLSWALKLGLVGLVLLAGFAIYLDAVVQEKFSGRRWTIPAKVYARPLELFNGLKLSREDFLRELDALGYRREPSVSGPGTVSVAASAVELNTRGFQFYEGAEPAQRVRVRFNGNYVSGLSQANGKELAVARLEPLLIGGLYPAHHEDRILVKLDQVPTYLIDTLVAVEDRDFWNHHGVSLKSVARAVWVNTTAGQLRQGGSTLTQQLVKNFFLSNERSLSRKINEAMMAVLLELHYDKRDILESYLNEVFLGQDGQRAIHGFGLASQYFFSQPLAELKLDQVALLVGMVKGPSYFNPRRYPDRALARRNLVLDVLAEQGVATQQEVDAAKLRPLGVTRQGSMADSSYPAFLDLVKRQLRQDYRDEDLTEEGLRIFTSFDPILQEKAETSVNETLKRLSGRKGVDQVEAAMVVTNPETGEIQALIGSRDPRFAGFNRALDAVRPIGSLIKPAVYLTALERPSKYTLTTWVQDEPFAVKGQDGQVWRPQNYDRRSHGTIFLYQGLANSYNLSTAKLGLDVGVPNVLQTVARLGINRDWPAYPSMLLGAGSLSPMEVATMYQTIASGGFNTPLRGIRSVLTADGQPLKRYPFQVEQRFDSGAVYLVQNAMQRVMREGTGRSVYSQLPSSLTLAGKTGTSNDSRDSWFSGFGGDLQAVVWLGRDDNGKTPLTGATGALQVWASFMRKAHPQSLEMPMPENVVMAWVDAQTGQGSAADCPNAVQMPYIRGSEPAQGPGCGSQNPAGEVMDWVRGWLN

[10] = Inhibition of bocillin FL binding to Pseudomonas aeruginosa PAO1 penicillin-binding protein 1a; in short: as §2

Penicillin-binding protein 3 (Pseudomonas aeruginosa, UniProt Q51504), sequence (Q51504 whole entry): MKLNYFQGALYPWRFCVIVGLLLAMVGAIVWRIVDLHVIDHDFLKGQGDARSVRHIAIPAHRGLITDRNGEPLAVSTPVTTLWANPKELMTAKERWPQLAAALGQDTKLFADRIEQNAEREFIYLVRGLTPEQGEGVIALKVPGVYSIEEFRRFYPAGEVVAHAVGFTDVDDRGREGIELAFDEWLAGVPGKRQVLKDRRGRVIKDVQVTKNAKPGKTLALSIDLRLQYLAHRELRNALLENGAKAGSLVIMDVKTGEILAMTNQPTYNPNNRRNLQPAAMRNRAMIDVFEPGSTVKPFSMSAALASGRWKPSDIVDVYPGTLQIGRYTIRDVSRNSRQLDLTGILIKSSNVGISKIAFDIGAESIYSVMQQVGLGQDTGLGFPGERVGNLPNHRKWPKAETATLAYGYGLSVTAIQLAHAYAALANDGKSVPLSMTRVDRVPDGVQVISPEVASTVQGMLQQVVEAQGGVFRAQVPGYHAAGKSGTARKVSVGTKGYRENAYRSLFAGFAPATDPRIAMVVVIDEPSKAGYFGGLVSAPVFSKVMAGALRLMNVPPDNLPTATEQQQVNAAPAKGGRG

For CO/N=C(\C(=O)N[C@@H]1C(=O)N2C(C(=O)O)=C(CSc3nc(=O)c(O)nn3C)CS[C@H]12)c1csc(N)n1 (stereo in doubt) [CEFTRIAXONE], the MIC [1] was 0.03 µg/mL (≈ 0.0541 µM), the IC50 [2] was 0.02 µg/mL (≈ 0.0361 µM) and the IC50 [3] was 0.01 µg/mL (≈ 0.018 µM). For the same compound, the IC50 [4] was 0.02 µg/mL (≈ 0.0361 µM), the IC50 [5] was 1800 nM and the IC50 [6] was greater than 1 µg/mL.

Work on CC(C)(O/N=C(\C(=O)N[C@@H]1C(=O)N2C(C(=O)[O-])=C(C[n+]3ccccc3)CS[C@H]12)c1csc(N)n1)C(=O)O [CEFTAZIDIME] yielded an IC50 [7] of 2 µg/mL (≈ 3.66 µM), an IC50 [8] of 183 nM and an IC50 [9] of 9150 nM. The IC50 [10] was 0.2 µg/mL (≈ 0.366 µM).

Compound Nc1nc(/C(=N/O)C(=O)N[C@@H]2C(=O)N3C(C(=O)O)=C(/C=C4\CCN([C@@H]5CCNC5)C4=O)CS[C@H]23)ns1 [CEFTOBIPROLE] has an MIC [1] of 0.008 µg/mL (≈ 0.015 µM), an IC50 [7] of 0.2 µg/mL (≈ 0.374 µM) and an IC50 [2] of 0.02 µg/mL (≈ 0.0374 µM). It also gave an IC50 [8] of 187 nM, an IC50 [3] of 0.01 µg/mL (≈ 0.0187 µM) and an IC50 [9] of 935 nM. For the same compound, the IC50 [5] was 93.5 nM, the IC50 [6] was 0.06 µg/mL (≈ 0.112 µM) and the IC50 [10] was 0.1 µg/mL (≈ 0.187 µM).

— ChEMBL document CHEMBL1157359, “Binding of ceftobiprole and comparators to the penicillin-binding proteins of Escherichia coli, Pseudomonas aeruginosa, Staphylococcus aureus, and Streptococcus pneumoniae” (Antimicrob Agents Chemother, 2007)
